Assay results from different studies.
≈ marks a conversion by molar mass, not a printed value.

Cc1ncc([N+](=O)[O-])n1CCO
MIC (Lacticaseibacillus casei; microbial growth, agar dilution; 48 h): > 16 µg/mL

Cc1ccc(C(CS(=O)(=O)c2ccccc2)=NNC2=NC(=O)C(=NNc3ccccc3)S2)cc1
viability (WM 266-4; cell growth or viability, MTT; 25 µM, 48 h): 41.2%

COc1ccc(-c2nc(NN=C3C(=O)Nc4ccccc43)c3ccccc3n2)cc1OC
inhibition (ZR75; cell growth or viability; 30 µM): 54.9%

O=c1[nH]c(NCc2ccc(Cl)c(Cl)c2)nc2ncn(CCN3CCOCC3)c12
MIC (Lacticaseibacillus casei; microbial growth, agar dilution; 48 h): 16 µg/mL (≈ 37.8 µM)

NC(=O)c1cccnc1
EC50 (tissue relaxation, agonist; rat): ~1000 µM

COc1cc2ncnc(NN=C3C(=O)Nc4ccc(F)cc43)c2cc1OC
inhibition (ZR75; cell growth or viability; 10 µM): 19.2%

C[C@@H](c1ncncc1F)[C@](O)(Cn1cncn1)c1ccc(F)cc1F
IC50 (Acanthamoeba castellanii; parasite growth, resazurin; 96 h): 2.69 µM

NC(=S)NN=C(CS(=O)(=O)c1ccccc1)c1ccc(F)cc1
viability (WM 266-4; cell growth or viability, MTT; 25 µM, 48 h): 31.3%

CCN(CC)CCNC(=O)c1c(C)[nH]c(/C=C2\C(=O)Nc3ccc(F)cc32)c1C
inhibition (ZR75; cell growth or viability; 30 µM): 90.7%

Nc1ccc(S(=O)(=O)Nc2ncccn2)cc1
IC50 (Toxoplasma gondii; parasite growth; human Fibroblast; intracellular): 27.3 µM

Cc1ccc(C(CS(=O)(=O)c2ccccc2)=NN=C2N=C(c3ccc(Br)cc3)CS2)cc1
viability (WM 266-4; cell growth or viability, MTT; 100 µM, 48 h): 31.7%

CC(C)(C)C1=CC(=NNc2ccc(C#N)cc2)C=C(C(C)(C)C)C1=O
IC50 (Toxoplasma gondii; parasite growth, fluorescence; 5 days, intracellular): 3.8 µM
